To fix the notation:
B1: tRNA (parent)
chain: GUUCCGUUGGCGUAAUGGUAACGCGUCUCCCUCCUAAGGAGAAGACUGCGGGUUCGAGUCCCGUACGGAACG

This sample holds only a part of the variants without activity. Bounds are passed on as bounds.

In the data set the parent is B1. Nature of the data set: yeast fitness relative to wild type (ratio to wild type); higher = fitter; tRNA-Arg(CCU), competitive growth, 37 C, YPD. The method in brief: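 For this measurement, the tRNA-Arg(CCU) gene was varied by chemical synthesis at a 3% per-site mutation rate across 69 sites, and each variant was placed at the native genomic locus in Saccharomyces cerevisiae. The pooled strains went through a 24-hour competition in YPD at 37°C in six parallel replicates, with amplicons from start and end populations read by 100-nucleotide paired-end sequencing. Darwinian fitness relative to wild type followed from the change in each genotype's frequency. Genotypes needed ≥ 100 starting reads, and estimates < 0.5 were set to 0.5.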
Consider GUUCCGUUGGCGUAAUGGAAACGCGUCUCCCUCCUAAGGAGAAGACUGCUGGUUCGAGUCCCGUACGGAACG, for which the yeast fitness is 0.817.

As to GUUCCGUUGGCGUAAUGGAAACGCGUCUCCCUCCUAAGGAGAAGACUGCGGGUUCGAGACCAGUACGGAACG, the yeast fitness was no more than 0.5.

For GUUCCGUUGGCGUAAUGGCCACGCGUCUCCCUUCAAAGGAGAAGACUGAGGGUUCGAGUCCCGUACGGAACG, the yeast fitness is 0.539.

Turning to GUUCCGUUGGCGUAAUGGAAACGCGUCUCCCUCCUAAGGAGAAGACUGCGGGUUCGAGUCCCGUACAGAACG, the yeast fitness turned out to be 0.866.

On to GUUCCGUUGGCGUAAUGGAAACGCGCCUCACUCCUAAGGAGAAGACUGCGGGUUCGAGUCCCGUACGGAACG, for which the yeast fitness came to 0.639.

GUUCCGUUGGCGUAAUGGAAACGCGUCUCCCUCCUAAGAAGAAGACUGCGGGUUCGAGUCCCCUACGGAACG: the yeast fitness was no more than 0.5.

Regarding GUUCCGUUGGCGUAAUGGAAACGCGUCUCCCUCCUAAGGAGAAGACUGCGGGUUGGGGUCCCGUACGGAACG, the yeast fitness worked out at 0.5.

Turning to GUUCCGUUGGCGUAAUGGAAACGCGUCUCCCUCCUAAGGAGAAGACCGCGGGUUCGAGUCCCGUAUGGAACG, the yeast fitness stood at 0.751.

Turning to GUUCCGUUGGCGUAAUGGCUACGCGUCUCCCUCCUAAGGAGAAGACUGCGGGUUCGAGUCCCGUACGGAUCG, the yeast fitness amounted to 0.794.

With GUUCCGUUGGCGUAAUGGAAACGCGUCUCCCUCCUAAGGAGAAGAUUGCGGGUUGGAGUCCCGUACGAAACG, the yeast fitness was no more than 0.5.

As to GUUCCGUUGGCGUAAUGGCUACGCGUCUCCCUCCUAAGGAGAAGACUGCGGGUUCCUGUCCCGUACGGAACG, the yeast fitness amounted to 0.562.

As to GUUCCGUUGGCGUAAUGGAAACGCGUCACCCUCCUAUGGAGUAGACUGCGGGUUCGAGUCCCGUACGGAACG, the yeast fitness was no more than 0.5.

As for GUUCCGUUGGCGUAAUGGAAACGCGUCUCCCUCUUAAGGAGUAGACUGCGGGUUCGAGUCCCGUACGGAACG, the yeast fitness amounted to 0.543.

Regarding GUUCCGUUGGCGUAAUGGAAACGCGUCUCCCUCCUAAGGAGAAGACUCCGGGUUCGAGUCCCGUACCGAACG, the yeast fitness was no more than 0.5.

Regarding GUUCCGUUGGCGUAAUGGAAACGCGUCUCCCUCCUAAGGACAAGACUGCGGGUUGGAGUCCCGUAGGGAACG, the yeast fitness was no more than 0.5.

As for GUUCCGUUGGCGUAAUGGAAACGCAUCUCCCUCCUAAGGCGAAGAUUGCGGGUUCGAGUCCCGUACGGAACG, the yeast fitness is 0.588.

Consider GUUCCGUUGGCGUAAUGGAAACGCCUCUCCCUACUAGGGAGAAGACUACGGGUUCGAGUCCCGUACGAAACG, for which the yeast fitness is no more than 0.5.

Turning to GUUCCGUUGGCGUAAUGGAAACGCGUCCCCCUCCUAAGCAGAAGACUGCGGGUUCGAGUCCCGUACGGAACG, the yeast fitness is no more than 0.5.

For the variant GUUCCGUUGGCGUAAUGGAAACGCGUCUCCCUCCUAAGGAGAAGACUGCGGGUUGGAGUCCCGUACGGAACG, the yeast fitness worked out at 0.559.

As for GUUCCGUUGGCGUAAUGGAAACGCGUCUCCCUCCUAAGGAGAAGACUGCGGGCUCGAGUCCCGUACGGAACG, the yeast fitness came out at 0.806.

On to GUUCCGUUGGCGUAAUGGAAACGCGUCUCCCUCCUAAGGAGAAGACUGCGGGUUCGAGUCACGUACGCAACG, for which the yeast fitness was found to be 0.648.

For GUUCCGUUGGCGUAAUGGCCACGCGUCUCCAUCCUAAGGAGAAGACUGCGGGUUCGAGUCCCGUACGGAACG, the yeast fitness was no more than 0.5.

As to GUUCCGUUGGCGUAAUGGCCACGCGUCUCCGUCCUAAGGAGAAGACUGCGGGUUCGAGUCCCGUACGGAACG, the yeast fitness is 0.542.

Turning to GUUCCGUUGGCGUAAUGGAAACGCCUCUCCCUACUAGGGAGAAGACUGCGGGUUCGAGUCCCGUACGGAACG, the yeast fitness was no more than 0.5.

With GUUCCGUUGGCGUAAUGGAAACGCGACUCCCUCCUAAGGAGAAGACUGCGGGUUCGAGUCCCGAACGGAACG, the yeast fitness turned out to be 0.553.

Regarding GUUCCGUUGGCGUAAUGGAAACGCGUCUCCCUCCUAAGGAGAAGACUGCAGGUUCGCGUCCCGUACGGAACG, the yeast fitness worked out at 0.516.

Turning to GUUCCGUUGGCGUAAUGGAAACGCGUCUCCCUCCUAAGGAGAAGACUGCGGGUUCGAGUCCCGUACAGAUCG, the yeast fitness is 0.691.

In the case of GUUCCGUUGGCGUAAUGGAAACGCAUCUCCCUCCUAAGGAGACGACUGCGGGGUCGAGUCCCCUACGGAACG, the yeast fitness is no more than 0.5.

As to GUUCCGUUGGCGUAAUGGAAACGCGUCUCCCUCCUAAGGAGAAGACUCCGGGUUCGAGUCCCGUACGGAACG, the yeast fitness worked out at 0.861.

Turning to GUUCCGUUGGCGUAAUGGAAACGCGUCUCCCUCCUAAGGAGAAGACUGCGGGUUCGAGUCCAGUACGGAACG, the yeast fitness stood at 0.774.

Take GUUCCGUUGGCGUAAUGGAAACGCGUCUCCCCCCUAAGGAGAAGACUGCGGGUUCGAGUCCCGUACGGAACG: the yeast fitness was found to be 0.848.

Consider GUUCCGUUGGCGUAAUGGAAACGCGUCUCCCUCCUAAGGAGAAGACUGCGGGUUCGAGUCCCGGACGGAACG, for which the yeast fitness amounted to 0.687.

Regarding GUUCCGUUGGCGUAAUGGAAACGCGUCUCCCUCCUAAGGAGAAGACUGCGGGUUCGAGUCCCGCACGGAACG, the yeast fitness was found to be 0.901.

In the case of GUUCCGUUGGCGUAAUGGCCACGCGUCUCCGUCCUAAGGAGAAGACUGGGGGUUCGAGUCCCGUACGGAACG, the yeast fitness was no more than 0.5.

With GUUCCGUUGGCGUAAUGGCUAUGCGUGUCCCUCCUAAGGAGAAGACUCCGAGUUCGAGUCCCGUACGGAACG, the yeast fitness was no more than 0.5.

Regarding GUUCCGUUGGCGUAAUGGCUACGCGUCUCCCUCCUAAGGAGAAGACUGCGGGUUCGAGUCCCGUACUGUACG, the yeast fitness was found to be 0.53.

Regarding GUUCCGUUGGCGUAAUGGAAACGCGUCUCCCUCCUAAGCAGAAGACUGCGGGUUCGAGUCCCCUACGGAACG, the yeast fitness was no more than 0.5.

In the case of GUUCCGUUGGCGUAAUGGAAACGCGUCUCCCUCCUAAGGAGAAGACUGCGGGUUCGAGUCGCGUACAGAACG, the yeast fitness was no more than 0.5.
